From PubChem
ALR H2O2 inh: inhibitors of human ALR sulfhydryl oxidase, primary screen, biochemical, H2O2 detection, HRP-luminol luminescence, single point | FAD-linked sulfhydryl oxidase ALR (Homo sapiens), P55789 | purified ALR, DTT oxidation | inhibition, % (no concentration beside the values) | 290,000 compounds, 3.8% hits;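 active means mean replicate inhibition above about 79%, with every replicate also reaching it, limit read from the data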
Target sequence (P55789 whole entry, looked up): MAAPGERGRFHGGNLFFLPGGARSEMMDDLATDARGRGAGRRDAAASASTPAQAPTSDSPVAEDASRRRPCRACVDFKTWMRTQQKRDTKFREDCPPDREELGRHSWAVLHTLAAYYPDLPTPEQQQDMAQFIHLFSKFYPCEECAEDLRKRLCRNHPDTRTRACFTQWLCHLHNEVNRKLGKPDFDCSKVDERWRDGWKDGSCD
ZTA counter: counter-screen for EBNA-1 inhibitors: inhibitors of Epstein-Barr virus ZTA; ZTA-DNA binding, fluorescence polarization; P03206; 320,000 compounds, 0.15% hits; inhibition, % at 11 µM; in the data active means inhibition above about 33%
Target sequence (P03206 whole entry, looked up): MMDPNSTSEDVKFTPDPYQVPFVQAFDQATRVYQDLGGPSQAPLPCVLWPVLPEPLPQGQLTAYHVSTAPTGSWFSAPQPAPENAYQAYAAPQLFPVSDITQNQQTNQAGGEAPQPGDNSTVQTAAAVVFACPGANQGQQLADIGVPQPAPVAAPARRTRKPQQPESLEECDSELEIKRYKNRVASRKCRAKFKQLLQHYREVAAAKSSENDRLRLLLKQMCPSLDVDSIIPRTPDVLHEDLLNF
PfM18AAP inh: PfM18AAP inhibitors, malaria aminopeptidase, primary screen, biochemical, QFRET, recombinant enzyme. 290,000 compounds, 1.2% hits. inhibition, % at 7.35 µM. M18 aspartyl aminopeptidase (Plasmodium falciparum 3D7). H-Glu-NHMec fluorogenic cleavage;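 active means inhibition above the campaign mean inhibition over all tested compounds plus 3 SD, cut at about 28% in these data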;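 further: 0% = plate median of test compound wells and 100% = 2 mM ZnCl2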
EBNA-1 inhibitor: EBNA-1 DNA-binding inhibitors, primary screen, biochemical, fluorescence polarization | inhibition, % at 14.8 µM | 300,000 compounds, 0.34% hits; in the data active means inhibition above about 28%
core dimer inh: inhibitors of HCV core protein dimerization, primary screen, biochemical, TR-FRET, high-throughput; AID 1899, 2009; 300,000 compounds, 0.33% hits; TR-FRET GST/Flag-core106 dimerization, 1536-well; inhibition, % at 5 µM;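 active means inhibition above the mean of all tested compounds plus 3 SD, set per screening campaign, cut at about 45% in these data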
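Assay system – GST-tagged and Flag-tagged HCV core protein residues 1-106 · Quantity – core106 proteins, GST 13.5 nM and Flag 17 nM · Benchmarks – unlabelled core106 and no-GST-core106 wells · Read-out basis – percent inhibition of core106 dimerization signal · Detection – time-resolved FRET, ex 340 nm, em 617 and 671 nm · Schedule – 4 h at 22.5 °C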
NS3 helicase inh: inhibitors of HCV NS3 helicase, primary screen, biochemical, Cy5 molecular beacon fluorescence; Hepatitis C virus NS3 helicase; NS3 helicase DNA unwinding; inhibition, % at 10.9 µM; 290,000 compounds, 0.56% hits; AID 1800, 2009;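 active means inhibition above the mean of all tested compounds plus 3 SD, set per campaign, cut at about 35% in these data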;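 further: 0% = DMSO wells and 100% = thioflavine S control wells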
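System: NS3 helicase fragment of HCV / Schedule: 1 h at 25 °C / Control set: DMSO alone as 0% and 110 µM thioflavine S as 100% / Reagent: Cy5/quencher beacon DNA duplex and ATP to start / Technique: Cy5 fluorescence / Replication: singlicate / Evaluation: % inhibition of end-to-start signal ratio versus controls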
Starred values were filed as active, the others as inactive; . = no result shown; + = active, no number. A selection: hits, their analogues and other compounds. The true share with any hit is near 5.2%.

SMILES	ALR H2O2 inh	ZTA counter	PfM18AAP inh	EBNA-1 inhibitor	core dimer inh	NS3 helicase inh
CCNC(=S)/C(=C(/[O-])c1ccc([N+](=O)[O-])cc1)[n+]1ccccc1	99.0*	3.5	4.5	3.7	7.6	-6.2
COc1ccccc1CCC(=O)OCC(=O)NC1CCCC1	3.8	15.5	.	8.7	1.0	.
Cc1cc(C(=O)NC(C)C2CCCO2)c(C)o1 (stereo not drawn)	2.0	-2.2	3.9	-10.6	0.9	1.7
COc1ccc(N2C(=O)CSC2c2cccs2)cc1 (stereo not drawn)	99.2*	-7.3	4.1	7.4	-2.6	3.0
Cc1ccc(C)c(S(=O)(=O)/N=C2\C=C(NS(=O)(=O)c3ccccc3)C(=O)c3ccccc32)c1	-12.1	12.3	3.1	-9.4	-4.1	2.4
CC1CCc2c(sc(NC(=O)c3ccccc3C(=O)O)c2C#N)C1 (stereo not drawn)	96.8*	10.4	7.2	3.2	7.7	4.9
COc1ccc(/C=C(\C#N)C(=O)NCC2CCCO2)cc1OC (stereo not drawn)	37.2	2.0	4.2	-2.6	-2.0	0.6
COc1cc(NC(=O)NCCN2CCN(c3ccccc3)CC2)cc(OC)c1OC	97.6*	7.9	-14.3	1.6	1.5	-15.6
COC(=O)/C=c1\[nH]c2nnc(C)n2c1=O	-8.4	-10.1	0.6	-5.8	1.0	2.2
CC(C)c1ccc(NC2CCCN(C(=O)c3cnc4ccccn4c3=O)C2)cc1 (stereo not drawn)	94.5*	-5.3	-3.2	6.3	4.5	1.4
CC(C)[C@H]1COCCS(=O)(=O)N1Cc1cccc(Cl)c1	4.1	-1.3	2.2	9.4	3.3	5.4
CCOc1ccc(-c2cc(C)n3nc(C(N)=O)cc3n2)cc1	-0.3	-9.2	-5.9	-1.6	49.9*	6.0
CSc1ccc(C(=O)/C=C/c2ccc(N)cc2)cc1	96.7*	9.7	4.9	2.1	3.4	-25.2
O=C(/C=C/c1ccc(O)c(O)c1)c1ccc(S(=O)(=O)N2CCCCCC2)cc1	6.5	10.7	59.8*	3.4	40.4	25.2
O=[N+]([O-])c1cccc(CN2C[C@@]34C=C[C@@H](C[C@@H]3S2(=O)=O)O4)c1	96.0*	4.6	-6.0	-0.2	9.7	10.4
Cc1cc(/C=N/NC(=O)Cn2c3ccccc3c(=O)c3ccccc32)c(C)n1-c1ccc(Cl)cc1	.	.	-4.2	.	.	24.3
CC(/C=N/n1c(-c2ccc(C)cc2)n[nH]c1=S)=C\c1ccco1	97.1*	8.6	13.7	-3.0	36.8	27.1
Cc1cc(/C=C2\C(=N)N3N=C(c4ccco4)SC3=NC2=O)c(C)n1Cc1ccccc1	-11.2	7.2	2.8	-5.3	42.3	24.1
Cc1cccc(C(=O)NC(=S)NNC(=O)c2ccccc2Cl)c1	98.4*	-3.4	28.7*	7.0	-4.9	6.2
O=C(Nc1ccccc1NC(=O)c1ccccc1Cl)c1ccccc1Cl	-4.2	2.5	1.3	0.4	9.8	-2.9
NC(=O)c1ccsc1NC(=O)COC(=O)C1CCCN1C(=O)c1cccs1 (stereo not drawn)	96.7*	-11.0	2.5	-5.1	7.8	0.9
O=S(=O)(c1ccc2c(c1)CCN2)N1CCCC1	98.4*	-10.3	.	.	.	.
O=C(/C=C/c1ccc(O)cc1)c1ccccc1	99.4*	-5.8	14.2	-12.4	2.9	19.0
OC1CCN(Cc2cccc(Oc3ccccc3)c2)CC1	97.8*	-15.9	2.5	-3.6	-3.1	1.4
COc1ccccc1CNC(=O)C1CCC(CNS(=O)(=O)c2ccc(C)cc2)CC1 (stereo not drawn)	0.4	7.4	-10.6	-1.9	1.9	-10.3
SMILES	ALR H2O2 inh	ZTA counter	PfM18AAP inh	EBNA-1 inhibitor	core dimer inh	NS3 helicase inh
COc1cc(/C=C/[N+](=O)[O-])ccc1OC(=O)c1cc2ccccc2oc1=O	12.6	-6.8	-2.9	-3.3	69.6*	10.2
CC1=CC(C)(C)N(C(=O)CN2C(=O)CCC2=O)c2ccc(C)cc21	-9.0	-10.4	3.9	-0.4	-2.2	1.6
COc1ccc(N2CCN(CC(=O)Nc3ccc(C)c(C)c3)CC2)cc1	98.0*	12.9	7.7	5.1	11.0	6.0
CC(=O)CCCC(NS(=O)(=O)CCC(Cl)(Cl)Cl)c1ccccc1 (stereo not drawn)	-2.8	-9.3	4.6	2.5	-1.1	20.6
Cc1cc(C(=O)N2CCCC(N3CCN(c4cccc(Cl)c4)CC3)C2)nn1C (stereo not drawn)	22.0	-1.3	7.8	-9.2	-6.2	7.0
CCN(CC)c1ccc(NC(=O)CN2CCN(CC(=O)Nc3ccccc3OC)CC2)cc1	.	11.0	7.5	6.9	-3.4	-14.8
COc1cc(C2C(C(=O)c3cc4ccccc4o3)=C(O)C(=O)N2c2cc(C)on2)cc(OC)c1OC (stereo not drawn)	-1.0	-17.1	20.4	-15.1	2.5	24.2
O=C(Nc1nc(-c2ccccc2)cs1)c1ccccc1NS(=O)(=O)c1ccc(F)cc1	95.7*	9.6	-8.7	1.5	17.8	-43.8
COc1ccc(CN(C)S(=O)(=O)c2nnc(NC(=O)c3cccc(F)c3)s2)cc1	-6.4	-0.2	-6.1	-3.3	-54.0	3.9
Cc1ccc(NC(=O)c2cc(-c3ccccc3)nn2-c2ccccc2)cc1	-3.4	3.9	-1.9	-5.2	3.8	-9.1
COc1ccc2cc(/C(C)=N/NC(=S)Nc3cc(S(=O)(=O)N4CCOCC4)ccc3N3CCOCC3)ccc2c1	-61.0	7.3	29.7*	6.3	36.7	3.6
CCN(c1ccc(OC)cc1)S(=O)(=O)c1ccc(-c2ccc(=O)[nH]n2)o1	-11.3	-4.0	3.6	-0.2	-0.7	-1.9
O=C(CCCCCNc1nc(=S)[nH]c2ccccc12)NCCc1c[nH]c2ccccc12	3.7	16.4	16.0	15.0	6.2	1.6
CCCCNC(=O)CSc1nc2ccc(Nc3nc(N4CCOCC4)nc(N4CCOCC4)n3)cc2s1	-1.9	7.3	1.5	-7.4	3.3	-6.4
CCOC(=O)c1nc(NNC(=O)c2ccc([N+](=O)[O-])cc2)sc1C	99.2*	-0.9	23.6	-1.9	-18.7	34.0
O=C(COC(=O)c1cccc(NS(=O)(=O)/C=C/c2ccccc2)c1)Nc1ccccc1OC(F)F	-9.8	-23.1	3.0	10.0	16.8	-13.6
COc1ccc(N2C(=O)CSC2c2ccc(F)c(F)c2)cc1 (stereo not drawn)	.	4.8	-6.6	-8.4	0.2	6.4
Cc1[nH]c2ccccc2c1/C=N/NC(=S)NC(C)C	99.5*	9.1	24.1	-6.4	-11.3	-6.5
CC(/C=N/n1c(-c2ccncc2)n[nH]c1=S)=C\c1ccco1	1.7	0.1	10.8	-0.1	1.8	13.2
CN(Cc1ccccc1)C(=O)CN(c1ccc(F)cc1)S(=O)(=O)c1ccc2c(c1)OCCO2	-4.8	-16.4	-2.8	-11.2	6.0	-8.7
